Assay outcomes as filed in PubChem BioAssay.
Sampled rows, rich in hits. Any-hit rate of the full collection: about 4.2%.
OX1R antag-1: antagonists of human orexin 1 receptor | O43613 | CHO/OX1R cells, Fluo-8 calcium fluorescence, orexin A | inhibition, % at 5 µM | 0.43% of 330,000 active | AID 434989;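 active = inhibition above its plate's threshold, mean inhibition of all tested compounds on the plate plus 3 SD, cut at about 37% in these data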
CHO parental Ca: counter-screen for OX1R antagonists: effect in parental CHO cells. parental CHO-K1, ATP-induced calcium, Fluo-8 fluorescence. inhibition, % at 5.6 µM. 0.63% of 330,000 active. AID 463079;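 active = inhibition above that plate's mean sample inhibition plus 3 SD, cut at about 26% in these data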
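test system = CHO parental line | reagent = ATP stimulus | measured by = intracellular calcium via Fluo-8 no-wash fluorescent dye | control set = ATP and no-ATP DMSO wells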
OX1R antag-2: OX1R (human) antagonism; O43613; OX1R-expressing cells, FRET antagonist read-out; inhibition, % at 6.6 µM; 1.8% of 330,000 active; AID 485270; in the data active = inhibition mostly above about 38%, no sharp cut-off; inactive = mostly below about 40%
TAAR1 ag: human TAAR1 agonism | Q96RJ0 | activation, % at 3 µM | 0.99% of 360,000 active | CHO RD-HGA16 TAAR1, Fluo-8 calcium fluorescence; vehicle wells 0%, saturating PEA agonist 100%;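 active = activation above the mean activation of all test compounds in the run plus 3 SD, cut at about 38% in these data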
Target sequence (Q96RJ0 whole entry, looked up): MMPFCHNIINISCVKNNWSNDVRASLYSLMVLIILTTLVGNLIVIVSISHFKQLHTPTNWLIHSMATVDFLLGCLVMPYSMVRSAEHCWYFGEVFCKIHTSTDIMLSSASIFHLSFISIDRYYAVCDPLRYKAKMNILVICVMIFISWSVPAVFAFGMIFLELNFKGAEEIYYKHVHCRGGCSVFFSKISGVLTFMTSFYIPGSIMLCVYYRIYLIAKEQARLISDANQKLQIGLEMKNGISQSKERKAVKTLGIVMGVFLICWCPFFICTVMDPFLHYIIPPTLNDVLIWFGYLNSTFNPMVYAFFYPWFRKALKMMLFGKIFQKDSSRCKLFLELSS
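Test system: RD-HGA16 (CHO) cells co-expressing Gα16 and hTAAR1; dosing: one-point dosing at 3 µM (nominal); timing: 17-24 h seeding, 75 min 37 °C dye, 30 min RT; signal: kinetic Fluo-8 calcium fluorescence; read-out basis: % activation relative to PEA EC100 response; controls: DMSO and PEA EC100; replicates: n 1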
TAAR1 antag: antagonists of human TAAR1 | Q96RJ0 | CHO RD-HGA16 TAAR1, Fluo-8 calcium fluorescence, antagonist | inhibition, % at 3 µM | 1.5% of 360,000 active;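 active = inhibition above a per-plate cutoff, the mean inhibition of test compounds on that plate plus 3 SD, cut at about 49% in these data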
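Test system – hTAAR1-expressing CHO RD-HGA16 cells, Gα16-coupled · Also added – β-PEA at EC80 concentration, post-compound challenge · Compound – 3 µM, single point · Incubation – dye loading 75 min at 37 °C, then 30 min room temperature · Measured by – Fluo-8 intracellular calcium dye fluorescence, real-time kinetic reads · Benchmarks – vehicle and agonist controls · Replicates – singlicate, one well per test compound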
GalR3 antagonist: antagonists of human GalR3; HEK293 GalR3-CNG cAMP membrane potential fluorescence; galR3 body fused to GalR1 C-terminus; inhibition, % at 3 µM; 0.44% of 360,000 active;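 active = inhibition above the screen-wide average plus 3 SD, cut at about 13% in these data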;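 also: forskolin and galanin both at EC90 stimulate the cells; cAMP rise reported by CNG channel membrane potential dye signal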
Target sequence (O60755 1-299 limits assumed): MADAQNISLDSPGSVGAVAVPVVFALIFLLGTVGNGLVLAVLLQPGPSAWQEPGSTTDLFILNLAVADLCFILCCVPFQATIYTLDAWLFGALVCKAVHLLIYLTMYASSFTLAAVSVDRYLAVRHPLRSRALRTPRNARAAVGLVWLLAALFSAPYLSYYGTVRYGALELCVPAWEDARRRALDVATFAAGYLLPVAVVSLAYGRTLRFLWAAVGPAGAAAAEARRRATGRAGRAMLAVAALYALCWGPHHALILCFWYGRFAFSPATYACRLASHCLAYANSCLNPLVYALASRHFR
A number is an active result; i = inactive; nt = no result given.

SMILES | OX1R antag-1 | CHO parental Ca | OX1R antag-2 | TAAR1 ag | TAAR1 antag | GalR3 antagonist
CCc1ccc(OCCNc2cc(N3CCNC(C)C3)ccc2[N+](=O)[O-])cc1 (stereo unspecified) | i | i | i | 43 | i | i
C=CCC[C@H](Cc1ccc(F)cc1)C(=O)OC[C@H](Cc1c[nH]c2ccccc12)NC(=O)[C@@H](CC=C)CC(=O)N(CCO)Cc1ccccc1 | i | i | i | i | i | i
O=C(Nc1cccc2cccnc12)c1ccc2c(c1)OCCO2 | i | i | 67 | i | i | i
CC1=C(C(N)=O)C(c2cccs2)n2ncnc2N1 (stereo unspecified) | i | i | i | i | i | i
COc1ccc(NC(=O)c2cccnc2Nc2ccc(OC)cc2)cc1 | i | i | i | i | i | i
CS(=O)(=O)N1CCN(c2ccccc2NC(=S)NC(=O)c2ccccc2[N+](=O)[O-])CC1 | i | i | i | i | 54 | i
Cc1cc(C(=O)CN2C(=O)NC3(CCCc4sccc43)C2=O)c(C)n1-c1ccc(Cl)cc1 (stereo unspecified) | i | i | 50 | i | i | i
CCOC(=O)c1c(NC(=O)CSc2nnc(-c3c[nH]c4ccccc34)n2CCOC)sc2c1CCCC2 | i | i | 41 | i | i | nt
COc1ccc(S(N)(=O)=O)cc1C(=O)OCC(=O)N1c2ccccc2NC(=O)C1(C)C | i | i | i | i | i | i
Cc1ccc(NC(=O)CSc2ccc(-c3ccccn3)nn2)c(C)c1 | i | i | i | i | i | i
CCOC(=O)CCCNC(=O)COC(=O)c1cccc(C)c1O | i | i | i | i | i | i
COCCNC(=O)C(c1ccc(C)o1)N(Cc1ccc(OC)cc1)C(=O)Cn1nnc2ccccc21 (stereo unspecified) | i | i | i | 41.0 | i | i
Oc1ccccc1Nc1nc(NCC2CCCO2)c2ccccc2n1 (stereo unspecified) | i | i | i | i | i | i
COC(=O)c1ccccc1NC(=O)COc1ccccc1 | i | i | 41 | i | i | i
COc1ccc2nc(C(F)(F)C(F)(F)F)c(C#N)c(N)c2c1 | i | i | i | 42 | i | i
CC(=O)Nc1ccc(NC(=O)COC(=O)c2c3c(nc4ccccc24)CCN(Cc2ccccc2)C3)cc1 | i | i | i | i | 63 | i
CNC(=O)c1c(NC(=O)c2ccc(S(=O)(=O)N3CCCc4ccccc43)cc2)sc2c1CCN(C)C2 | i | i | i | i | i | i
COc1ccccc1OCC(=O)Nc1ccc(-c2nnc(-c3ccco3)o2)cc1 | i | i | 64 | i | i | i
O=C(Nc1ccc2nn(-c3ccccc3)nc2c1)c1cccnc1 | i | i | i | i | i | i
Cc1cc(O)c(-c2cc(C(=O)Nc3sc4c(c3C(=O)NCc3ccco3)CCC4)[nH]n2)cc1C | i | i | i | i | i | i
COc1ccccc1C(=O)Nc1ccnn1C1CCN(CC2CC=CCC2)CC1 (stereo unspecified) | i | i | i | i | i | i
CCOC(=O)c1c(C)oc2c1c(C(c1cccnc1)N1CCOCC1)c(O)c1ccccc12 (stereo unspecified) | i | i | 73 | i | i | i
COc1ccc(C(NC(C)=O)c2c(O)ccc3ccccc23)cc1OC (stereo unspecified) | i | i | i | i | i | i
CCOC(=O)C1=C(Cc2ccc(F)cc2)C(=O)c2ccccc2C1=O | i | i | i | i | 52 | i
COc1cccc(C2c3[nH]c4ccccc4c3C[C@H]3C(=O)N(c4ccccc4C(=O)N4CCCC4C(=O)O)C(=O)N23)c1 (stereo partly specified) | i | i | i | i | i | i
SMILES | OX1R antag-1 | CHO parental Ca | OX1R antag-2 | TAAR1 ag | TAAR1 antag | GalR3 antagonist
COC(=O)C1=C(C)N(CCc2ccc(OC)cc2)C(=O)C1 | i | i | i | i | 52 | i
C[N+]1(CC(=O)NNc2c3ccccc3nc3ccccc23)CCOCC1 | i | i | 44.2 | i | i | i
CCOc1cc2c(cc1OCC)C(c1ccc(F)cc1)NCC2 (stereo unspecified) | i | i | i | i | i | i
O=C(CN1CCN(Cc2cccc(Cl)c2)C1=O)NCC1CCCO1 (stereo unspecified) | i | i | i | i | i | i
N=c1c(C(=O)NCc2ccc(F)cc2)cc2c(=O)n3ccccc3nc2n1CC1CCCO1 (stereo unspecified) | i | i | 72.2 | i | i | i
Cc1ccc(S(=O)(=O)N2CCCCC2)cc1NC(=S)NC(=O)c1ccco1 | i | i | i | i | i | i
CCn1c(Cn2nnc(-c3ccccc3)n2)nnc1SCC(=O)Nc1cccc(C(C)=O)c1 | i | i | 56 | i | i | i
Nc1ccc(Sc2cnn(-c3ccccc3)c(=O)c2Cl)cc1 | i | i | i | i | i | i
CC(C)(C)c1ccc(C(=O)N2CCC(=O)N(C(COCc3ccccc3)Cc3ccccc3)CC2)cc1 (stereo unspecified) | i | i | i | i | 74 | i
O=[N+]([O-])c1ccc(Oc2ccc(-c3nnco3)cc2)c(Cl)c1 | i | i | i | i | i | i
O=C(NCCc1ccccc1)C1CCN(S(=O)(=O)c2cccs2)CC1 | i | i | i | i | i | i
CNS(=O)(=O)c1ccc(OC)c(-c2nnc3c4ccccc4c(C)nn23)c1 | i | i | i | i | i | i
Cc1cc(=O)[nH]c(SCC(=O)Nc2ccc(N3CCCCC3)cc2)n1 | i | 43.1 | i | i | i | i
CCN1C(=O)CC(C(=O)NC)SC1=Nc1cc(Cl)c(O)c(Cl)c1 (stereo unspecified) | i | i | i | i | i | i
O=C(O)c1cccc(CSc2nc(-c3ccc(Cl)cc3)cc(C(F)(F)F)n2)c1 | i | i | i | i | 54 | i
CCN=C1SC(C(=O)Nc2cccc(C)c2)CC(=O)N1CC (stereo unspecified) | i | i | i | i | 63 | i
CC(=O)Nc1cccc(-c2nnc(-c3ccc(C)cc3)o2)c1 | nt | nt | nt | i | i | i
C/C(=N\Nc1ccc([N+](=O)[O-])cc1)c1ccc(-n2nncc2C)cc1 | i | i | i | i | 57 | i
COCCOC(=O)c1c(C)n(C)c2ccc(OC(=O)N3CCOCC3)cc12 | i | i | i | i | i | i
COc1ccccc1CC(=O)O/N=C(\N)Cc1cccc2ccccc12 | i | i | i | 75.2 | i | i
CC1(C(=O)NNC(=O)c2cccc([N+](=O)[O-])c2)CC1(Br)Br (stereo unspecified) | i | i | 42.4 | i | i | i
O=S(=O)(Nc1ccc(F)cc1)c1ccc(S(=O)(=O)N2CCOCC2)cc1 | i | i | i | 61 | i | i
CCOC(=O)Cc1csc(SCn2nnc3ccccc3c2=O)n1 | i | i | i | i | i | i
COc1ccc(O)c(CNn2c(-c3ccc(Br)cc3)nc3ccccc3c2=O)c1 | i | i | 44 | i | i | i
CCCCc1nc(NCCN2CCOCC2)c(C#N)c2c1COC(C)(C)C2 | i | i | i | i | i | i
Cn1cccc1/C=N\NC(=O)C1COc2ccccc2O1 (stereo unspecified) | i | i | i | i | i | i
